Here are results for 17 molecules from publication PMC4796946 (Nature, 2015).

“Also recorded” adds a separate entry of the source.

In one series the target is GPR65 (Homo sapiens, UniProt Q8IYL9). Put plainly: Split-luciferase cAMP reporter assay, GPR65. It counts as cell-based. The following applies: for inhibition of GPR65: receptors activated by protons or by BTB09089; for activity at GPR65: effect on proton response, cAMP. The method in brief: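 GPR65 was co-transfected with the GloSensor reporter into HEK293-T cells, which were then luciferin-loaded (4 mM, pH 8.4, 90 min, 37 °C). Test compound was applied in pH-adjusted HBSS/HEPES/MES buffer for 20 min at room temperature. The receptor was activated either by protons at pH 7.40 or by 30 μM reference agonist at pH 8.40. Luminescence was normalised to buffer basal. Data come from at least three assays, each at least in triplicate (≥16 measurements total).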
GPR65, sequence (Q8IYL9 whole entry): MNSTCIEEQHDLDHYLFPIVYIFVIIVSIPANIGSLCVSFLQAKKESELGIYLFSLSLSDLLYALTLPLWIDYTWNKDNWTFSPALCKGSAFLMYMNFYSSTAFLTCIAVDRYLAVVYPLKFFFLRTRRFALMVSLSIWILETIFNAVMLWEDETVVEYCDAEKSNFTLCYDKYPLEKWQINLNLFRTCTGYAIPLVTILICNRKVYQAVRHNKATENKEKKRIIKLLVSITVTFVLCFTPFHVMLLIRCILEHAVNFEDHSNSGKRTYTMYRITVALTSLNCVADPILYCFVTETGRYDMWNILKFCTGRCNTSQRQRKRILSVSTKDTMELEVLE
On the technique in general: A reporter such as luciferase makes a cellular process visible.

For series [1], the target named is T1, GPR68 (Homo sapiens, UniProt Q15743). Kind of series: Split-luciferase. It counts as cell-based. The following applies: for stimulation of cAMP production by benzodiazepines: 10 μM, pH 6.50 or 7.40. The method in brief:
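HEK293-T cells were co-transfected with receptor and GloSensor 7A reporter and plated at least 6 h at 15,000 cells/well in 1% dialysed FBS DMEM. Cells were loaded with 4 mM luciferin in drug buffer, pH 8.4, for 90 min at 37 °C; luciferin was then removed. Proton concentration-responses ran without and with rising test compound levels premixed in pH-adjusted HBSS/HEPES/MES (TAPS at high pH; BSA for some). Plates stood 20 min at room temperature before luminescence reading. Data were fitted to an allosteric operational model, with proton pEC50 as pKA.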
For orientation: Changes in cAMP serve as a functional read-out for many G protein-coupled receptors.

Another series has as its system phosphodiesterases. Put plainly: Phosphodiesterase inhibition.
In series [2] the test system is wild-type and GPR68 KO mice. Kind of series: Fear conditioning. It counts as in vivo.
In series [3] the target is T1, GPR68. Put plainly: Calcium mobilization assay. It counts as cell-based. As to conditions: 10 μM, GPR68 wild-type. Summed up: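 HEK293-T cells were transfected, plated overnight in DMEM with 1% dialysed FBS at 15,000 cells/well, then loaded 60 min at 37 °C (5% CO2) with Fluo-4 Direct dye in drug buffer containing 2.5 mM probenecid, pH 8.0. Test compound was added first (10 μM final before the pH addition), followed by 10 min reading. pH solutions (HBSS, 7 mM each HEPES/HEPPS/MES, NaOH-adjusted) were then added. Fluorescence was read 1/s for 4 min and expressed as fold of basal; n=3.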
In general terms: Calcium flux is commonly read through the fluorescence of an indicator in the cells.

For series [4] the following is noted: cited from earlier work.
In the next series the target is GPR4 (Homo sapiens, UniProt P46093). Kind of series: Split-luciferase cAMP reporter assay, GPR4. It counts as cell-based. The following applies: effect on proton response. Summed up: (§1)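 GloSensor cAMP assay in HEK293-T cells co-transfected with receptor (wild-type or mutant) and GloSensor 7A, plated at 15,000 cells/well for at least 6 h. Cells were loaded with luciferin (4 mM, pH 8.4, 90 min, 37 °C), which was then removed. Test compound was added in NaOH-adjusted pH solutions (HBSS, 10 mM HEPES, 10 mM MES), 20 min at room temperature. Luminescence is given as RLU fold of buffer basal. Curves were fitted with a 4-parameter logistic; n≥3.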
GPR4, sequence (P46093 whole entry): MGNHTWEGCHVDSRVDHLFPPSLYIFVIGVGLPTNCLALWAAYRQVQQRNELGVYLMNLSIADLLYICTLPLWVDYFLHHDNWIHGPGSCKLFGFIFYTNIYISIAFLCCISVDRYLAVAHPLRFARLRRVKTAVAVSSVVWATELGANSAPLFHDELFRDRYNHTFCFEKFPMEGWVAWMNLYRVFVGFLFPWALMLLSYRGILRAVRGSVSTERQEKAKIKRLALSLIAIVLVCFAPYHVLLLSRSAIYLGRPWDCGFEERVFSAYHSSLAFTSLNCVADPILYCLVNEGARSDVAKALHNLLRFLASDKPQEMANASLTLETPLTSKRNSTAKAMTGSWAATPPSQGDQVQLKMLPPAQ

Series [5] concerns the target T1, GPR68. Put plainly: Yeast growth assay, GPR68 paired with chimeric Gq yeast. The following applies: library screen at 10 μM. It counts as cell-based. The method in brief: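 Yeast with receptor were diluted in SD-His-Ura medium to OD600 0.02 final. Test compound was 10 μM final, in triplicate, with 3-amino-1,2,4-triazole (pH 5.4) at a level set by titration without ligand. Growth ran at 30 °C for 2–5 days. Cells were resuspended and read at OD600. % growth stimulation = […], given as mean ± SEM of three wells.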

Series [6] concerns PKA and MAP kinase pathways. It counts as cell-based, human. As to conditions: 50 μM, 10 min, GPR68-expressing HEK293 cells.
A further series relates to GABAA receptor. Kind of series: Radioligand binding profiling. The method in brief: (§2)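 Membranes came from animal brain tissue, stable cell lines or transiently transfected HEK293-T cells. Competition binding used a fixed radioligand concentration, incubated in the dark at 22 °C, and was ended by vacuum filtration onto GF/B filters, followed by beta counting. Values are mean pKi (n=2–4).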

Series [7] has as its system GPR65 mutant receptors (D153A, R187L, F242A, Y272A). Kind of series: cAMP reporter assay at GPR65 mutant receptors. It counts as cell-based, human. The following applies: GPR65 R187L, F242A, Y272A. The method in brief:
as §1

The target in series [8] is GPR65 mutant receptors (D153A, R187L, F242A, Y272A) (Homo sapiens, UniProt Q8IYL9, D153A). Put plainly: cAMP reporter assay at GPR65 mutant receptors. It counts as cell-based. The following applies: GPR65 D153A. The method in brief:
as §1

Series [9] deals with T1, GPR68. Kind of series: PI hydrolysis assay in GPR68-transfected HEK293-T cells. It counts as cell-based. The following applies: 10 μM, under equilibrium. The method in brief:
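Transfected HEK293-T cells (24 h) were plated in 10% FBS DMEM. After 5 h they were labelled overnight with 3H-inositol (1 μCi/well) in inositol-free DMEM with 5% dialysed FBS. Cells were washed with HBSS, 10 mM HEPES, 10 mM MES, 20 mM LiCl, pH 8.4. pH-adjusted solutions containing 20 mM LiCl and 10 μM test compound were applied for 20 min. Extraction used 50 mM ice-cold formic acid, 4 °C for 30 min; extracts were bead-captured (4 °C, 30 min) and counted as cpm; n=3.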

The target in another series is 5-HT2B (Homo sapiens, UniProt P41595). Kind of series: Radioligand binding profiling. As to conditions: profiling against 58 GPCRs, ion channels, and transporters. Summed up:
as §2

The next series has as its target A2A receptor (Homo sapiens, UniProt P29274). Put plainly: Radioligand binding profiling. As to conditions: profiling against 58 GPCRs, ion channels, and transporters. The method in brief: as §2
The test system of a further series is control HEK293 T cells. Put plainly: cAMP reporter assay at control HEK293 T cells. It counts as cell-based, human. The method in brief:
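Control HEK293-T cells were run in the GloSensor cAMP format: luciferin loading at 4 mM, pH 8.4, 90 min, 37 °C, then removal. Test compound in pH-adjusted HBSS/HEPES/MES buffer was applied for 20 min at room temperature before luminescence reading. Results are normalised fold of basal from at least three assays, each at least in triplicate (≥16 measurements).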

[10] abbreviates: cAMP production, proton as agonist.

T1 sequence (Q15743 whole entry): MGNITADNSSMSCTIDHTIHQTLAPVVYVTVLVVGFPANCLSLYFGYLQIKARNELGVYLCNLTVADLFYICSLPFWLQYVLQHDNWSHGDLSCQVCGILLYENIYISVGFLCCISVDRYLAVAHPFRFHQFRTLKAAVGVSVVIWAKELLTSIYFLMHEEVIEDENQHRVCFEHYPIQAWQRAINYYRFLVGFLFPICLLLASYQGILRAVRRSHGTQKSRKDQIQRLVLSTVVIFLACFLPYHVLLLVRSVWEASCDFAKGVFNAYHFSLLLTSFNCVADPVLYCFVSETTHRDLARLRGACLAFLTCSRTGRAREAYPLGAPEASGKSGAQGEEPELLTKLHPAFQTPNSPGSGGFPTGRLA
GPR65 mutant receptors (D153A, R187L, F242A, Y272A) (Homo sapiens, UniProt Q8IYL9, D153A), sequence (Q8IYL9 whole entry D153A): as the sequence (Q8IYL9 whole entry) above, with D153A counted along it
A2A receptor, sequence (P29274 whole entry): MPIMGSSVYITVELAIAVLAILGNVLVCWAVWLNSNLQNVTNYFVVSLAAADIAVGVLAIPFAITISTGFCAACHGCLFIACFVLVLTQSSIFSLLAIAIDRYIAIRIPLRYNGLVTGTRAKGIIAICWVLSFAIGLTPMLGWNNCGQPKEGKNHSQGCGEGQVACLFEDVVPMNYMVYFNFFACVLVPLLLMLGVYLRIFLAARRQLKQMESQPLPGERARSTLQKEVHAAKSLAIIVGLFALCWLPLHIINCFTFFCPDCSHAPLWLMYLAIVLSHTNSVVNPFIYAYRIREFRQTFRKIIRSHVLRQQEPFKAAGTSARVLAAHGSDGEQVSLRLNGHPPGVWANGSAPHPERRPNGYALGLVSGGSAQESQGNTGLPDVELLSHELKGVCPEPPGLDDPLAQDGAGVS
5-HT2B, sequence (P41595 whole entry): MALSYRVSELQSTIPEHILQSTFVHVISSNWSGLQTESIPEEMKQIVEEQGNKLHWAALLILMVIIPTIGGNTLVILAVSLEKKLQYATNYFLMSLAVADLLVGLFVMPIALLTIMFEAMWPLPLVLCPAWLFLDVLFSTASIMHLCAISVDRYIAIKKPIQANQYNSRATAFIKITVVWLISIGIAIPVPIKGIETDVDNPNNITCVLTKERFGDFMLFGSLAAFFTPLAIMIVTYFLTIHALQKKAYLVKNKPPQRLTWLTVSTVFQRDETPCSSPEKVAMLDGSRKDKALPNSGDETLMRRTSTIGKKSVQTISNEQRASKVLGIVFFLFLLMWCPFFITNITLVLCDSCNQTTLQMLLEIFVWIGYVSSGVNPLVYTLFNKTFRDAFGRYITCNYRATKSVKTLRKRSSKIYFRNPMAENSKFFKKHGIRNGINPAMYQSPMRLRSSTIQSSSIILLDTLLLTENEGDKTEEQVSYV

In the case of `O=C(Nc1nc(-c2ccc3c(c2)OCCO3)cs1)c1csnn1` [ZINC41613384], the “inhibition of GPR65” value against GPR65 is “GPR65-specific inhibition”.

Regarding `Nc1nc(NCCCc2ccccc2)nc(-c2ccccc2CO)n1` [C3], at GPR68 [1] (setting [10]), the “allosteric effect (qualitative comparison)” value (shortened to “allosteric effect”) is listed as “reduced allostery”.

For the molecule `O=C1CCc2cc(-c3csc(NC(=O)c4ccc(-c5ccccc5F)o4)n3)ccc2N1` [ZINC9468042], the “inhibition of GPR65” value at GPR65 was “GPR65-specific inhibition”.

As for `Nc1nc(NCCCCc2ccccc2)nc(-c2ccccc2CO)n1` [C4], the “allosteric effect” value on GPR68 [1] (setting [10]) is “reduced allostery”.

As for `CCCCNc1c(C(=O)OCC)c(C)nc2c1cnn2CC` [tracazolate], in the series on phosphodiesterases, the phosphodiesterase inhibition entry is on record as “potent phosphodieseterase inhibitor”.

`Nc1nc(NCc2ccccc2)nc(-c2cccc(CO)c2)n1` [ZINC32547799]: in series [2] (wild-type mice), the learning and memory entry was “no measurable effect”. For the same molecule, the “contextual and cue memory” value in series [2] (wild-type mice, 10 mg/kg) is listed as “no effect”; in series [2] (wild-type mice, 30 mg/kg), “no effect”. Besides, the learning result is “no effect” in [2] (wild-type mice, 10 mg/kg) and “enhanced” in series [2] (wild-type mice, 30 mg/kg). Moreover, the “effect on proton-mediated calcium release” value on GPR68 [3] is given as “little effect”.

`O=C1Nc2ccc(Cl)cc2C(c2ccccc2Cl)=NC1O` (centres unmarked) [lorazepam]: the “concentration in plasma during treatment” value in [4] is “micromolar”. On GPR65, the “activity at GPR65” value is on record as “no activity”. For the same molecule, the “activity at GPR4” value at GPR4 is on record as “no activity”. The “stimulation of cAMP production by benzodiazepines” value (shortened to “stimulation of cAMP production”) at GPR68 [1] is “stimulated cAMP production in a GPR68- and pH-dependent manner”. Besides, on GPR68 [5], the “stimulation of yeast growth” value was “more than two-fold”. The “activation of PKA and MAP kinase pathways” value in [6] is on record as “activate”. Further, the “activity in panel of CNS targets” value with GABAA receptor is listed as “substantial activity”.

`O=C1CN=C(c2ccccc2Cl)c2cc([N+](=O)[O-])ccc2N1` [clonazepam]: at GPR68 [1], the “stimulation of cAMP production” value was “stimulated cAMP production in a GPR68- and pH-dependent manner”.

Regarding `O=C1CN=C(c2ccccc2F)c2cc(Cl)ccc2N1` [norfludiazepam], on GPR68 [1], the “stimulation of cAMP production” value was “stimulated cAMP production in a GPR68- and pH-dependent manner”.

For `Nc1nc(-c2ccc(Cl)c(Cl)c2)c(-c2ccncc2)s1` [CGH2466], in the series on phosphodiesterases, the phosphodiesterase inhibition entry is given as “potent phosphodieseterase inhibitor”. For the same molecule, the “allosteric effect” value at GPR68 [1] (setting [10]) is on record as “much lower than that of ogerin”. On GPR68 [1] (with phosphodiesterase inhibitor Ro 20-1724), the “GPR68 activity in the presence of Ro 20-1724” value was “minimal activity”.

In turn, `Nc1nc(NCCc2ccccc2)nc(-c2ccccc2CO)n1` [C2] yielded a α-factor on GPR68 [1] (allosteric operational model, proton as agonist) of 22. Moreover, the “leftward shift of proton response relative to ogerin” value on GPR68 [1] (cAMP production) worked out at 3 fold.

As for `OC1CCC(Nc2nc(-c3ccccc3)nc3[nH]ccc23)CC1` (centres unmarked) [SLV320], the phosphodiesterase inhibition entry with phosphodiesterases was “potent phosphodieseterase inhibitor”.

In the case of `Cc1nc(-c2ncccn2)sc1C(=O)O[C@@H](c1ccccc1)c1ccncc1` [ZINC62678696], the “inhibition of GPR65” value at GPR65 is listed as “GPR65-specific inhibition; also recorded: inhibited”.

Consider `CN1N=C(SCc2ccc(Cl)cc2Cl)Sc2c1cnn(C)c2=O` [BTB09089, reference compound], for which, on GPR65, the “agonist activity at GPR65 (qualitative)” value was “weak agonist activity”, the “mode of action at GPR65” value is “allosteric agonist” and the “potentiation of proton efficacy/activity at GPR65” value is listed as “failed to potentiate”. Also, the “effect of R187L, F242A, Y272A mutations on compound activity” value in series [7] was “reduced the activity”. Further, the “effect of D153A mutation on compound activity” value in [8] is listed as “no effect”.

`O=C1CN=C(c2ccccc2)c2cc(Cl)ccc2N1` [desmethyldiazepam]: the “stimulation of cAMP production” value on GPR68 [1] was “stimulated cAMP production in a GPR68- and pH-dependent manner”.

On to `Nc1nc(NCc2ccccc2)nc(-c2ccccc2CO)n1` [ogerin], for which, on GPR65, the “activity at GPR65” value is “minimal PAM activity”. The “activity at GPR4” value at GPR4 is listed as “minimal PAM activity”. Further, at GPR68 [9], the “effect on proton activity in PI hydrolysis” value is “slightly potentiated”. Also, the “allosteric effect” value at GPR68 [1] (setting [10]) is listed as “much higher allosteric effect than lorazepam”. Further, the memory retrieval result in series [2] (GPR68 KO mice, 10 mg/kg) is recorded as “no effect”. In [2] (WT mice, 10 mg/kg), the contextual-based fear memory result is on record as “attenuated” and the cue-based memory result was “without effects”. In addition, the “affinity at 5-HT2B” value at 5-HT2B is listed as “moderate affinity”. For the same molecule, the “activation of PKA and MAP kinase pathways” value in series [6] is “activate”. Moreover, on A2A receptor, the “affinity at A2A receptor” value is “moderate affinity”. Further, the “effect on proton-mediated calcium release” value at GPR68 [3] was “inhibited”.

Regarding `COc1ccc(-c2csc(NC(=O)CSc3nc[nH]n3)n2)cc1OC` [ZINC13684400], at GPR65, the “mode of action at GPR65” value is on record as “allosteric agonist” and the “potentiation of proton efficacy/activity at GPR65” value is “did not potentiate”. Also, the “agonist activity at GPR65” value on GPR65 (pH 8.40) was “over 2 fold of basal”. Also, in the series with control HEK293 T cells, the “activity at control cells” value was “without measurable activity”. Besides, the “effect of R187L, F242A, Y272A mutations on compound activity” value in series [7] is given as “reduced the activity”. In [8], the “effect of D153A mutation on compound activity” value is “much reduced the activity”.
